Laboratory results reported in paper PMC6286650 (EBioMedicine, 2018).

Columns and labels:
[1] = tested on: F-actin; assay: F-actin fluorescence under actin inhibitor; assay type: cell-based
[2] = tested on: HVSMCs; assay type: cell-based, human; conditions: 10 μM
[3] = tested on: isolated myocardial tissue; assay: Stimulation of isolated myocardial tissue
[4] = tested on: actin; assay: Hypoxia-induced actin degradation, fluorescence intensity; assay type: cell-based; conditions: hypoxic group 264
[5] = tested on: actin; assay type: biochemical; conditions: actin/transgelin plus compound
[6] = tested on: transgelin (−/−) mice; assay: Isoproterenol-induced myocardial ischemia model in transgelin; assay type: in vivo; conditions: 10 mg/kg
Method in brief: (§1)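 Wild-type C57 or cre-lox transgelin knockout C57/BL6 mice, 24 per genotype, were split into normal, model and two treatment groups. Test compound was given orally at 10 mg/kg daily for one week; normal and model groups got saline. On day 5, isoproterenol 3 mg/kg i.p. was given (saline for normal group). After day 7, mice were anaesthetized with chloral hydrate for a three-needle-electrode ECG on a 40–42 °C pad.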

[7] = tested on: C57 wild type mice; assay: Isoproterenol-induced myocardial ischemia model in wild type mice; assay type: in vivo
Method in brief: as §1

[8] = tested on: actin; assay: Multi-angle light scattering of actin aggregation; assay type: biochemical; conditions: in presence of transgelin
[9] = target: transgelin (Homo sapiens, UniProt Q01995); assay: Biacore; conditions: Biacore binding to transgelin, 25 °C, CM5 chip, NA = no activity
transgelin, sequence (Q01995 whole entry): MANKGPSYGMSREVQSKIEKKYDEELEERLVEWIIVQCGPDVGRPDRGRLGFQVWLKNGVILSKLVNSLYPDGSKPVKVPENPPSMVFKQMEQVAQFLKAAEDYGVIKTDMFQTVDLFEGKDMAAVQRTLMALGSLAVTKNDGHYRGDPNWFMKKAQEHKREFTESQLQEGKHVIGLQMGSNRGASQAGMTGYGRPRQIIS
Method in brief: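 CM5 chip at 25 °C with PBS-EP running buffer. Transgelin was amine-coupled by EDC/NHS, the same way as actin (0.4 mg/mL in 10 mM phosphate pH 7.4, 12 min, then 1 M ethanolamine pH 8.5; about 4000 RU). Test compound was run over protein and blank channels at 0–25 uM at 20 μL/min. Association 3 min, dissociation 300 s; regeneration with 10 mM glycine-HCl pH 2.5.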

[10] = tested on: F-actin; assay: F-actin features in cells; assay type: cell-based, human; conditions: versus control group
[11] = tested on: transgelin and actin; assay type: binding; conditions: disregarding the effect of SAA
[12] = tested on: CASMCs; assay: Cell contraction and F-actin formation in CASMCs; assay type: cell-based; conditions: 10 μM
Method in brief: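 Coronary artery smooth muscle cells came from primary culture in DMEM with 10% foetal bovine serum. They were treated with test compound at 10 μM, and relative cell length and F-actin formation were assessed against untreated control.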

[13] = isoproterenol-treated model group, ISO 3 mg/kg i.p.

Molecule `CC[C@]1(O)C[C@H]2CN(CCc3c([nH]c4ccccc34)[C@@](C(=O)OC)(c3cc4c(cc3OC)N(C=O)[C@H]3[C@@](O)(C(=O)OC)[C@H](OC(C)=O)[C@]5(CC)C=CCN6CC[C@]43[C@@H]65)C2)C1` [vincristine, reference compound] has a F-actin fluorescence intensity ([1]; vincristine alone, control 395) of 139.
With `O=C(/C=C/c1ccc(O)c(O)c1/C=C/c1ccc(O)c(O)c1)O[C@H](Cc1ccc(O)c(O)c1)C(=O)O` [SAA, salvianolic acid A] the “Co-localization of transgelin and actin” value ([2]; control approximately 57%) was 78%, the “Average length of VSMCs” value ([2]; control approximately 90 μm) was roughly 80 μm and the “Stimulation effect on isolated myocardial tissue” value [3] was “no stimulation effect”. For the same molecule, the Actin fluorescence intensity [4] was 453, the Actin polymerization [5] was “marked increase in actin polymerization” and the “CK, CK-MB, AST and LDH levels relative to transgelin (−/−) MI model group” value [6] was “not significantly changed”. The “Therapeutic effect on myocardial ischemia” value [6] was “no therapeutic effect”, the Heart infarction ratio ([7]; 10 mg/kg oral daily for 7 days, wild type MI mice 11.2%) was 4% and the “Polymerization (aggregation) of actin” value [8] was “further enhanced”. For the same molecule, the Kd [9] was 7.11 µM, the “F-actin area, F-actin percentage area, total F-actin length and average F-actin length” value [10] was “increased” and the “Protein binding signal of transgelin and actin when SAA was added” value [11] was 1.3 times. The F-actin fluorescence intensity ([1]; co-treatment with vincristine, vincristine alone 139) was 373 and the “Relative length of CASMCs” value [12] was “declined”.
In the case of `CC(C)NCC(O)c1ccc(O)c(O)c1` (stereo not shown) [isoproterenol], the “Serum AST level compared to normal group” value [7, 13] is reported as 237% ± 19%, the “Serum CK level compared to normal group” value [7, 13] is reported as 166% ± 14% and the “Serum CK-MB level compared to normal group” value [7, 13] is reported as 165% ± 24%. For the same molecule, the “Serum LDH level compared to normal group” value [7, 13] was 174% ± 14%.
